# Laboratory results: PubChem BioAssay AID504392 (Broad Institute, 2011)
# Activity calls are given as the source filed them.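 The calls were made as follows: active = fitted curve rising past 10% caspase activation at or below the top valid dose; inactive = activity opposite to the expected rise, or the rest.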
# Assay: caspase activation in wild-type MEFs, dose response, counter-screen for Bcl2-A1 inhibitor project, cell-based, wild-type MEF, caspase luminescence, dry powder, set 2 (AID 504392)
# Details: CaspaseGlo luminescence, 3 h; series mostly up to 35 µM; caspase activation: at the top concentration
# Procedure, shortened: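 test system = wild-type mouse embryonic fibroblasts, not A1–BIM primed | buffer or medium = RPMI-1640, 10% FBS | times = 3 h compound at 37 °C, 1 h reagent at RT | signal = luminescence with CaspaseGlo caspase reagent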
row,SMILES,caspase activation
1,O=c1oc2ccccc2c(N2CCCCC2)c1[N+](=O)[O-],-1.15% (inactive)
2,O=c1oc2ccccc2c(Nc2cc(Cl)cc(Cl)c2)c1[N+](=O)[O-],-0.747% (inactive)
3,Cc1ccc(Sc2c([N+](=O)[O-])c(=O)oc3ccccc23)cc1,-1.99% (inactive)
4,Cc1ccc(Sc2c([N+](=O)[O-])c(=O)n(C)c3ccccc23)cc1,1.94% (inactive)
5,CCOCCCNc1c([N+](=O)[O-])c(=O)n(C)c2ccccc12,-0.369% (inactive)
6,Cc1ccc(Nc2c([N+](=O)[O-])c(=O)n(C)c3ccccc23)cc1,0.135% (inactive)
7,O=[N+]([O-])c1cnc2ccccc2c1Sc1ccccc1,-0.231% (inactive)
8,Cn1c(=O)c([N+](=O)[O-])c(Oc2ccccc2)c2ccccc21,0.176% (inactive)
9,Cc1ccc(Sc2c([N+](=O)[O-])cnc3ccccc23)cc1,0.971% (inactive)
10,Cc1ccc(Nc2c([N+](=O)[O-])c(=O)oc3ccccc23)cc1,0.158% (inactive)
11,O=C(Oc1cccc(/C=N/Nc2nc(Nc3ccccc3)nc(N3CCOCC3)n2)c1)c1ccco1,0.185% (inactive)
12,O=c1oc2ccccc2c(Cl)c1[N+](=O)[O-],-2.49% (inactive)
13,O=c1oc2ccccc2c(Sc2ccccc2)c1[N+](=O)[O-],-2.63% (inactive)
14,Cn1c(=O)c([N+](=O)[O-])c(Cl)c2ccccc21,-0.325% (inactive)
15,Cc1ccc(Sc2cc(=O)n(C)c3ccccc23)cc1,-2.63% (inactive)
16,CCOC(=O)N1CCN(c2c([N+](=O)[O-])c(=O)n(C)c3ccccc23)CC1,0.376% (inactive)
17,Cn1c(=O)c([N+](=O)[O-])c(-n2cnc3ccccc32)c2ccccc21,2.49% (inactive)
18,Cn1c(=O)c([N+](=O)[O-])c(Nc2ccc(Cl)cc2)c2ccccc21,0.621% (inactive)
19,CCSc1c([N+](=O)[O-])c(=O)oc2ccccc12,-0.856% (inactive)
20,CN1C(=O)C(C)(C)N(Cc2ccccc2)c2ccccc21,-0.09% (inactive)
